Consider seven compounds from ChEMBL document CHEMBL4043106, “Selective opioid growth factor receptor antagonists based on a stilbene isostere” (Bioorg Med Chem, 2017).

Structures are written as SMILES. Calls of active or inactive are those of the source. The rule behind the calls is not given here.

The target of data set [1] is Delta-type opioid receptor (Homo sapiens) (UniProt P41143). In words: Antagonist activity at delta opioid receptor (unknown origin) up to 10 uM by GTPgammaS functional assay. In outline: (§1)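 GTPγS functional assay at KOR, DOR and MOR, run in both agonist and antagonist modes, with test concentrations up to 10 μM.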
The target is the same in data set [2]. Kind of data set: Agonist activity at delta opioid receptor (unknown origin) up to 10 uM by GTPgammaS functional assay. Put shortly: as §1
Data set [3] addresses T1, Kappa-type opioid receptor (Homo sapiens, UniProt P41145). In words: Antagonist activity at kappa opioid receptor (unknown origin) up to 10 uM by GTPgammaS functional assay. In outline:
as §1

The target of data set [4] is T2, Mu-type opioid receptor (Homo sapiens, UniProt P35372). Kind of data set: Agonist activity at mu opioid receptor (unknown origin) up to 10 uM by GTPgammaS functional assay. In outline: as §1
The target of data set [5] is T1, Kappa-type opioid receptor. Kind of data set: Agonist activity at kappa opioid receptor (unknown origin) up to 10 uM by GTPgammaS functional assay. In outline:
as §1

Data set [6] concerns the target T2, Mu-type opioid receptor. In words: Antagonist activity at mu opioid receptor (unknown origin) up to 10 uM by GTPgammaS functional assay. In outline:
as §1

Data set [7] is filed under the species Chlorocebus aethiops. Kind of data set: Antagonist activity at OGFR in African green monkey COS7 cells harboring OGF assessed as increase in cell growth at 1 uM after 72 hrs by hemacytometric method. In outline: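 COS-7 cells grown in DMEM with 10% fetal calf serum and antibiotics at 37°C, 5% CO2. Seeded at 20,000 cells/well and counted 24 h later as time 0. Treated with 1 μM compound or sterile water vehicle; growth counted at 72 h.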

For data set [8], the target named is T2, Mu-type opioid receptor. In words: Agonist activity at human mu opioid receptor assessed as beta-arrestin recruitment up to 5 uM after 180 mins by chemiluminescence assay. Put shortly:
(§2)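 Commercial β-arrestin kit using cells transfected with human MOR, DOR or KOR. Cells plated and held 48 h at 37°C in 5% CO2. Compound added for 180 min at 37°C, starting at 5 μM with 1:3 serial dilutions. Reference agonists were DADLE (DOR), Met5-enkephalin (MOR) and dynorphin A (KOR). Detection reagent then added for 1 h at room temperature in the dark; chemiluminescence read.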

The target of data set [9] is Delta-type opioid receptor (Homo sapiens) (UniProt P41143). In words: Agonist activity at human delta opioid receptor assessed as beta-arrestin recruitment up to 5 uM after 180 mins by chemiluminescence assay. In outline: as §2
For data set [10], the target named is T1, Kappa-type opioid receptor. In words: Agonist activity at human kappa opioid receptor assessed as beta-arrestin recruitment up to 5 uM after 180 mins by chemiluminescence assay. The settings on record: 3 h. Put shortly: as §2
(In general: Activated receptors often draw arrestin, which recruitment assays turn into a signal.)

The species named for data set [11] is Chlorocebus aethiops. Kind of data set: Antagonist activity at OGFR in African green monkey COS7 cells harboring OGF assessed as increase in cell growth at 1 uM after 72 hrs by BrdU incorporation assay. Put shortly: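 COS-7 cells on coverslips exposed to compound (1 μM) for 24 h. BrdU added in fresh DMEM for 3 h, then cells stained with DAPI counterstain. At least 100 cells per treatment scored blind for BrdU incorporation; growth evaluated at 72 h.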
(Uptake of a labelled nucleoside into DNA is a usual measure of proliferation.)

In data set [12] the target is T3, Opioid growth factor receptor (Homo sapiens) (UniProt Q9NZT2).
T3 sequence (whole entry): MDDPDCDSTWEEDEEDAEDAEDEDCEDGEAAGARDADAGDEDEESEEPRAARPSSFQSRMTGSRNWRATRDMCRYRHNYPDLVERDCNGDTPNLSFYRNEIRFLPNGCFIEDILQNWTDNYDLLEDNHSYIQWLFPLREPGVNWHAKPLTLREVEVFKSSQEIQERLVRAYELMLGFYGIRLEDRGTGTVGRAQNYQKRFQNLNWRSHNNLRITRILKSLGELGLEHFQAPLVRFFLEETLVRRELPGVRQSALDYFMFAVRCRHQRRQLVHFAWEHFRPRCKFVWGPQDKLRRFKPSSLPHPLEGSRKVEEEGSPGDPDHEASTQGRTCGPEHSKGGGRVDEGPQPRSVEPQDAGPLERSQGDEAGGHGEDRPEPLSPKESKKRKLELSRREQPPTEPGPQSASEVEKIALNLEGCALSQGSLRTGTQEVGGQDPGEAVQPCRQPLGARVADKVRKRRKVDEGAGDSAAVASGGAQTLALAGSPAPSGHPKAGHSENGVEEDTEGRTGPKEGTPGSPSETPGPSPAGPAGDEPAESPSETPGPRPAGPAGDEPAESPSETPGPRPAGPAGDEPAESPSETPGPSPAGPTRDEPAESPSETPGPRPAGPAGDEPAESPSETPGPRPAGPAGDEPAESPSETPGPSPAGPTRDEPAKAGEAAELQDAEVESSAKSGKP
In words: Antagonist activity at OGFR in human SKOV3 cells assessed as cell growth inhibition at 10 uM treated as pulsed dose of 6 hrs every other day by hemacytometric method. The data set is classed as cell-based. In outline: (§3)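 SKOV-3 ovarian cancer cells in RPMI 1640 with 10% fetal calf serum and antibiotics at 37°C, 5% CO2. Seeded at 20,000 cells/well and counted after 24 h for time 0. Compound or sterile water given either continuously (24 h daily) or pulsed for 6 h every 48 h. Cells counted at 96 and 120 h; concentration series used for the dose-response.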

In data set [13] the target is T3, Opioid growth factor receptor (Homo sapiens). In words: Antagonist activity at OGFR in human SKOV3 cells assessed as cell growth inhibition at 10 uM treated as pulsed dose of 6 hrs every other day measured at 120 hrs post dose by hemacytometric method. Format: cell-based. In outline:
as §3

Data set [14] shares this target. In words: Antagonist activity at OGFR in human SKOV3 cells assessed as increase in cell growth at 10 uM after 24 hrs by hemacytometric method. Format: cell-based. In outline: as §3
Data set [15] shares this target. In words: Antagonist activity at OGFR in human SKOV3 cells assessed as cell growth inhibition at 5 to 10 uM treated as pulsed dose of 6 hrs every other day measured at 120 hrs post dose by hemacytometric method. Format: cell-based. Put shortly:
as §3

Data set [16] shares this target. In words: Antagonist activity at OGFR in human SKOV3 cells assessed as increase in cell growth at 0.1 to 10 uM treated continuously for 24 hrs measured at 120 hrs post dose by hemacytometric method. The data set is classed as cell-based. Put shortly: as §3

T1 sequence (P41145 whole entry): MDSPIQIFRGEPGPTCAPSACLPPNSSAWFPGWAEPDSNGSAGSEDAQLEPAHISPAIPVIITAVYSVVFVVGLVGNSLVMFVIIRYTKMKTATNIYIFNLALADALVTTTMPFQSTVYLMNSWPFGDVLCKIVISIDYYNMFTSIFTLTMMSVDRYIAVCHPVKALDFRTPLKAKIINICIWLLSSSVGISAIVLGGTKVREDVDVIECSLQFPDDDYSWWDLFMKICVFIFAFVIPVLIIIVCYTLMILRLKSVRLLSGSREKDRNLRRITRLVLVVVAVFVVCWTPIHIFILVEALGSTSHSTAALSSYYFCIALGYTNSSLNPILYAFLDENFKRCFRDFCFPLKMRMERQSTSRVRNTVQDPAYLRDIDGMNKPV
T2 sequence (P35372 whole entry): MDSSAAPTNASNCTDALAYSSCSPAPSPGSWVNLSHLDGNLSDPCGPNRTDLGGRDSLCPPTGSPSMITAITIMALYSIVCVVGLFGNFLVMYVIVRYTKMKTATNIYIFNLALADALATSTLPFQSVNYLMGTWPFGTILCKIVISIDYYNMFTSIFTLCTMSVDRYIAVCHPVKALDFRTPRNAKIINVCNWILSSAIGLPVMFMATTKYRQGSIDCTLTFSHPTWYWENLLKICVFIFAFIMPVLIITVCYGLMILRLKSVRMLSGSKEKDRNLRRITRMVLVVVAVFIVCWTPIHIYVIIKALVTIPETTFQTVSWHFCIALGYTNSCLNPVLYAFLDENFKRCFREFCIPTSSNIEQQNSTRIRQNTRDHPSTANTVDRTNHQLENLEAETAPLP
Chain of Delta-type opioid receptor (Homo sapiens) (P41143 whole entry): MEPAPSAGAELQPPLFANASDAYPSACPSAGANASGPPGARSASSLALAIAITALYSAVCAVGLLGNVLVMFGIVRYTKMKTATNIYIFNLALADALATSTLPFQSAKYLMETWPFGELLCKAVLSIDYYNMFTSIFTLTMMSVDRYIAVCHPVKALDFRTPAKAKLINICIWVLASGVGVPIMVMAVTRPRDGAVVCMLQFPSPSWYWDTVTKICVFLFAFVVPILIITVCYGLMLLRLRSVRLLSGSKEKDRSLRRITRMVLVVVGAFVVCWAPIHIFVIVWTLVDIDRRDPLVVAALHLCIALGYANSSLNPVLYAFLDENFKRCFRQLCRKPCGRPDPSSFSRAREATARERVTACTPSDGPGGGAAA

In the case of `COc1cc(NC(=O)c2cc(O)c(O)c(CC=C(C)C)c2)c(C/C=C(\C)CCC=C(C)C)c(OC)c1`, the inhibition entry in data set [1] and in data set [3] was “inactive” each time. In addition, the result in data set [2], in data set [4], in [8] and in data set [9] was inactive. Besides, the Activity entry in data set [5] and in data set [10] was “Not Active” each time. The “inhibition (INH)” value in data set [6] is recorded as “Not Active”. The “Cell growth increase (active/not active)” value in data set [7] was “Active”.
With `COc1cc(/C=C/c2cc(O)c(O)c(CC=C(C)C)c2)c(C/C=C(\C)CCC=C(C)C)c(OC)c1`, the “Cell growth increase (active/not active)” value in [7] is “inactive”.
Consider `COc1cc(OC)c(C/C=C(\C)CCC=C(C)C)c(C(=O)Nc2ccc(O)c(O)c2CC=C(C)C)c1`, for which the inhibition entry in data set [1], in data set [3] and in data set [11] was “inactive” each time. The outcome in [2], in data set [4], in data set [8] and in data set [9] was inactive. The Activity result in data set [5] and in data set [10] was “Not Active” each time. The “inhibition (INH)” value in data set [6] was “Not Active”. In addition, the “growth inhibition (GI)” value in data set [12] and in data set [13] was “Active” in each case. In addition, the inhibition entry in data set [14] was “Active”.
For `COc1cc(OC)c(C/C=C(\C)CCC=C(C)C)c(C(=O)Nc2cc(O)c(O)c(CC=C(C)C)c2)c1`, the inhibition entry in data set [1] and in data set [3] was “inactive” each time. Moreover, the result in data set [2], in data set [4], in [8] and in data set [9] was inactive. In addition, the “growth inhibition (GI)” value in data set [15] and in data set [12] was “Active” in each case. In addition, the Activity entry in [5] and in data set [10] was “Not Active” in each case. Besides, the inhibition entry in data set [16], in data set [11] and in [14] was “Active” throughout. The “inhibition (INH)” value in data set [6] is reported as “Not Active”.
For `COc1cc(/C=C/c2ccc(O)c(O)c2CC=C(C)C)c(C/C=C(\C)CCC=C(C)C)c(OC)c1`, the “Cell growth increase (active/not active)” value in data set [7] is “Active”.
For `COc1cc(NC(=O)c2ccc(O)c(O)c2CC=C(C)C)c(C/C=C(\C)CCC=C(C)C)c(OC)c1`, the inhibition result in data set [1] and in [3] was “inactive” in each case. Moreover, the outcome in data set [2], in data set [4], in data set [8] and in data set [9] was inactive. In addition, the Activity result in [5] and in data set [10] was “Not Active” in each case. For the same compound, the “inhibition (INH)” value in data set [6] is on record as “Not Active”. The “Cell growth increase (active/not active)” value in data set [7] is “Active”. Moreover, in [12], the “growth inhibition (GI)” value was “Active”. In data set [14], the inhibition result was “Active”.
On to `O=C1CC[C@@]2(O)[C@H]3Cc4ccc(O)c5c4[C@@]2(CCN3CC2CC2)[C@H]1O5`, for which, in data set [7], the “Cell growth increase (active/not active)” value is “Active”. Further, in data set [12], the “growth inhibition (GI)” value is “Active”.
